The text below walks through data of ChEMBL document CHEMBL1133503 (J Med Chem, 2000).

The species named for assay [1] is Rattus norvegicus. The assay is described as follows: Reduction potential (SCE) determined by differential pulse polarography of the sulfoxides […]. It counts as functional.
For assay [2], the species on record is Rattus norvegicus. The assay is described as follows: Bioreduction experiment was conducted by incubation of the sulfoxides with rat liver S-9 fractions in aerobic conditions(air, NADPH). The format is functional. In short, it runs like this:
(§1)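 Rat liver S-9 fraction incubated with sulfoxide at 37 °C for 30 min with shaking. Aerobic vials were left open to air. Anaerobic vials were purged with N2 for 10 min before the compound was injected. Cofactor was NADPH, benzaldehyde, 2-hydroxypyrimidine or acetaldehyde, or none. Controls were boiled S-9 and S-9 without cofactors. For menadione, S-9 was preincubated aerobically with 1 equiv for 30 min, then benzaldehyde was added. Sulfide or sulfone was measured by HPLC or TLC densitometry.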

The species named for assay [3] is Rattus norvegicus. Kind of assay: Bioreduction experiment was conducted by incubation of the sulfoxides with rat liver S-9 fractions in anaerobic conditions(N2, benzaldehyde). It counts as functional. In short, it runs like this: as §1
A short description of assay [4]: Hypoxia-selective cytotoxicity required to reduce cell survival to 10% of controls using V-79 cells in the clonogenic assay, with air. The format is functional. The note with it: Cricetulus griseus, V79. The procedure, abridged:
(§2)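 V-79 cells (500 000 per bottle) grown 20 h in MEM with 10% FBS. Hypoxic set gassed 2 h at 37 °C with humidified 95% N2/5% CO2. Drug in ethanol/water or DMF injected through septa. Exposure 3 h under air or hypoxia. Cells trypsinised, counted by trypan blue, 500 plated in triplicate for 6–8 days. Colonies stained with crystal violet, survival relative to solvent control.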

The species entered for assay [5] is Rattus norvegicus. Kind of assay: Bioreduction experiment was conducted by incubation of the sulfoxides with rat liver S-9 fractions in aerobic conditions(N2, acetaldehyde). It counts as functional. In short, it runs like this: as §1
The species named for assay [6] is Rattus norvegicus. The assay is described as follows: Bioreduction experiment was conducted by incubation of the sulfoxides with rat liver S-9 fractions in anaerobic conditions(N2, without cofactors). It counts as functional. In short, it runs like this: as §1
For assay [7], the species on record is Rattus norvegicus. The assay is described as follows: Bioreduction experiment was conducted by incubation of the sulfoxides with rat liver S-9 fractions in aerobic conditions(N2, NADPH). It counts as functional. In short, it runs like this: as §1
Assay [8] is described as follows: Concentration of drug required to reduce V-79 cell survival to 50% of controls in a SRB assay. The format is functional, cell-based. The note with it: Cricetulus griseus, V79. In short, it runs like this:
(§3)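 V-79 cells (about 7 × 10³ per 100 μL) preincubated 24 h, then exposed to drug for 3 h under oxic conditions. Washed 5× with HBSS and grown 48 h more. Fixed with TCA and stained with SRB. Bound dye dissolved in 10 mM Tris, spotted on TLC and read by video densitometry. IC50 is the mean of triplicates in one experiment. Ratio is IC50 of sulfide over sulfoxide or sulfone.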

For assay [9], the species on record is Rattus norvegicus. Kind of assay: Bioreduction experiment was conducted by incubation of the sulfoxides with rat liver S-9 fractions in aerobic conditions(N2, 2-hydroxypyrimidine). The format is functional. The procedure, abridged:
as §1

Assay [10] is filed under the species Rattus norvegicus. The assay is described as follows: Bioreduction experiment was conducted by incubation of the sulfoxides with rat liver S-9 fractions in aerobic conditions(air, without cofactors). It counts as functional. The procedure, abridged:
as §1

For assay [11], the species on record is Rattus norvegicus. The assay is described as follows: Bioreduction experiment was conducted by incubation of the sulfoxides with rat liver S-9 fractions in aerobic conditions(air, benzaldehyde). It counts as functional. In short, it runs like this: as §1
Assay [12] is described as follows: Hypoxia-selective cytotoxicity required to reduce cell survival to 10% of controls using V-79 cells in the clonogenic assay, with N2. The format is functional. The settings on record: Cricetulus griseus, V79. The procedure, abridged: as §2
Assay [13] can be described thus: Relative cytotoxicity is expressed as the ratio of the IC50 values of the corresponding sulfide to sulfoxide or to sulfone. The format is functional, Cricetulus griseus. The procedure, abridged: as §3
For assay [14], the species on record is Rattus norvegicus. The assay is described as follows: Bioreduction experiment was conducted by incubation of the sulfoxides with rat liver S-9 fractions in anaerobic conditions (N2). The format is functional. The procedure, abridged:
as §1

Assay [15] in a line: Hypoxic selectivity expressed as the ratio of IC50 values in air and nitrogen. The format is functional.
The species named for assay [16] is Rattus norvegicus. The assay is described as follows: Bioreduction experiment was conducted by incubation of the sulfoxides with rat liver S-9 fractions in aerobic conditions(N2, menadione). It counts as functional. In short, it runs like this:
as §1

For assay [17], the species on record is Rattus norvegicus. Kind of assay: Bioreduction experiment was conducted by incubation of the sulfoxides with rat liver S-9 fractions in aerobic conditions(air, control). It counts as functional. The procedure, abridged:
as §1

With `Cl.[O-][S+](c1ccc(Nc2c3ccccc3nc3ccccc23)cc1)c1ccc(N(CCCl)CCCl)cc1` (configuration not stated), the E in the assay filed under Rattus norvegicus [1] is listed as 2.63 -V. The Bioreduction came out at 0% in the assay filed under Rattus norvegicus [2]; 2.28% in the assay filed under Rattus norvegicus [3]; 1.79% in the assay filed under Rattus norvegicus [5]; 1.29% in the assay listed under Rattus norvegicus [6]; 1.37% in the assay listed under Rattus norvegicus [7]; 1.34% in the assay filed under Rattus norvegicus [9]. Further, the Bioreduction in the assay filed under Rattus norvegicus [10] was 0%; in the assay listed under Rattus norvegicus [11], 0%; in the assay filed under Rattus norvegicus [14], 0%; in the assay listed under Rattus norvegicus [16] it was 1.07%; in the assay listed under Rattus norvegicus [17], 0%. Moreover, the IC90 turned out to be 4950 µM in assay [4] and 180 µM in assay [12]. In [8], the IC50 turned out to be 26.2 µM. Besides, the Cytotoxicity in [13] is 0.07. The Selectivity in [15] is 27.

By IC90 is commonly meant the concentration at which the effect reaches the 90% level. The IC50 is the point on the concentration scale where inhibition reaches its midpoint. Low values mean higher potency, high ones lower potency.
